Compound activity deposited in PubChem BioAssay by several laboratories.
MEX-5 binding – C. elegans MEX-5 TCR-2 RNA binding activity. 300,000 compounds, 0.38% hits. MEX-5/FITC-TCR2 RNA binding, fluorescence polarization; hits give low values. Q9XUB2. AID 1832. activity score (negative = inhibition of binding), % at 10 µM;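 active = inhibition past about -25% in most replicates, and total fluorescence under double the plate's negative control median, limit read from the data; inconclusive = replicates evenly split on the limit, or fluorescence at least double controls; inactive = too little inhibition in most replicates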;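 note: 0% = DMSO and -100% = 5 µM competing unlabeled TCR2 RNA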
RanGTP-Imp inh – disruptors of Ran-importin-beta complex formation – biochemical, FRET, CFP-Ran, YFP-importin-beta, homogeneous, primary screen; inhibition, % (test concentration not listed); cell-free CFP-Ran/YFP-importin-beta FRET ratio; 300,000 compounds, 1.1% hits; AID 2216;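 active = more than half of the replicate wells show a fall in the fluorescence ratio signal beyond about 16%, limit read from the data, passing the limit was not always enough; inconclusive = exactly half of the replicate wells pass the set limit; inactive = fewer than half of replicates pass the limit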;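 note: 0% = DMSO wells and 100% = Ran loaded with GDP instead of GTP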
Runt-SMMHC FRET – blocks binding of human RUNX1 Runt domain to CBFb-SMMHC | Q01196+Q13951 | 220,000 compounds, 0.74% hits | Cerulean-Runt/Venus-CBFb-SMMHC FRET ratio 530/480, 1 h | inhibition, % at 20 µM | AID 1434;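 active = mean inhibition across duplicate retests at 20 µM reaching about 50%, limit read from the data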;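 note: 0% = DMSO wells and 100% = wells with excess untagged CBFb-SMMHC; inhibitors lower the FRET ratio by blocking Runt binding to CBFb-SMMHC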
EBV gp42 block – EBV gp42 inhibition. Fluorescence polarization binding assay, mP read-out. inhibition, % (tested at 21.74 µM). 220,000 compounds, 0.42% hits. AID 1085; in the data active = inhibition above about 50%
Target sequence (Q1HVG2 whole entry, looked up): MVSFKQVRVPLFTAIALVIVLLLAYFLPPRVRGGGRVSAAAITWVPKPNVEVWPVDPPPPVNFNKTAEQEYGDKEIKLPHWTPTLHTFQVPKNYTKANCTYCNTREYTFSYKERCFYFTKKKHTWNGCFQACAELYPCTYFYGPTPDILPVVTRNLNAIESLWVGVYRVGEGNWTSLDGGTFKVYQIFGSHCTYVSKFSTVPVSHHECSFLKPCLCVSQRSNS
LANA-H2A inh – blocks KSHV LANA binding to histone H2A/H2B | 320,000 compounds, 0.6% hits | cell-free LANA-H2A/H2B peptide, fluorescence polarization | inhibition, % (test concentration not listed); in the data active = inhibition mostly above about 10%, no sharp cut-off; inactive = mostly below about 6.7%
Runt-CBFb FRET – blocks binding of human RUNX1 Runt domain to CBFb. 220,000 compounds, 0.46% hits. Cerulean-Runt/Venus-CBFb FRET ratio 530/480, 1 h. inhibition, % at 20 µM;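 active = inhibition over about 50% at 20 µM in the single-dose screen, limit read from the data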;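 note: 0% = DMSO wells and 100% = excess unlabeled CBFb competitor control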
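Schedule: protein complex preformed 1 h, compound exposure 1 h, room temperature, dark; test system: Cerulean-labeled Runt domain protein; amount: 100 nM per protein; buffer or medium: Tris 50 mM pH 7.5, KCl, K2SO4, 0.01% BSA; read-out: loss of energy transfer signal; detection: FRET fluorescence; controls: 5 µM unlabeled CBFb as full-inhibition high control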
* = called active by the depositor; u = inconclusive; x = no result given; + = active, no number. Rows were chosen to be rich in hits. Some 2.4% of all compounds tested hit in one or more screens of this group.

SMILES	MEX-5 binding	RanGTP-Imp inh	Runt-SMMHC FRET	EBV gp42 block	LANA-H2A inh	Runt-CBFb FRET
CCC(NS(=O)(=O)c1ccc2c(c1)Cc1cc(S(=O)(=O)NC(CC)C(=O)O)ccc1-2)C(=O)O (stereo not drawn)	-1	2	x	x	3	x
O=C(Nc1ccc(Oc2cccnc2)cc1)C1CCN(Cc2cccc(Cl)c2)CC1	-3	7	x	x	-4	x
Cc1cc(NCC2CCCO2)n2c(nc3ccccc32)c1C#N (stereo not drawn)	-1	9	37	-23	2	17
COc1ccc(Cn2c(O)c(/C=N/NC(=O)c3cccnc3)c3ccccc3c2=O)cc1	1	10	86*	-57	x	21
Cc1noc(/C=C/c2cccnc2)c1[N+](=O)[O-]	-4	3	x	x	4	x
COc1cccc(C(=O)Nc2sc3c(c2C#N)CCN(C(C)=O)C3)c1	-3	x	51*	-11	5	21
CCCn1nc(NS(=O)(=O)c2cccc3nonc23)c2cc3cc(C)ccc3nc21	2	2	x	x	-4	x
COc1cc(CN2CCN(CCCc3ccccc3)CC2CCO)cc(OC)c1 (stereo not drawn)	-1	27*	x	x	-3	x
CCOC(=O)CN1C(=O)N[C@@H](c2cccs2)C(C(=O)OC)=C1C	0	8	x	x	-2	x
Cc1csc(NC(=O)c2cc(C)nc3ccccc23)n1	0	4	8	-12	-5	0
COc1ccc(C(=O)N/N=C/c2sc3ccccc3c2O)cc1	-2	8	71	-188	+	18
c1ccc(-c2ccc(-c3ccccn3)s2)nc1	1	18*	4	-2	-1	-3
COC(=O)c1c(N)n(-c2ccc(N3CCOCC3)cc2)c2nc3ccccc3nc12	x	x	-1	x	x	-1
N#Cc1cc2c(=O)n3ccccc3nc2n(-c2ccccc2Cl)c1=O	-27*	136*	90*	9	10	3
COc1ccc(Nc2ncccc2C(=O)NCc2ccccc2)cc1	1	3	-5	-17	-4	-1
CCNC(=O)c1sc2cc(C)ccc2c1Cl	1	-1	-4	-6	36*	-1
O=c1[nH]c(=S)[nH]c2c1C(c1ccc(Br)cc1)c1c([nH]c(=S)[nH]c1=O)O2	-71*	0	x	x	-7	x
COc1cc([N+](=O)[O-])ccc1-c1ccc(/C=N/NC(=O)c2ccccc2O)o1	2	-23	-36	67*	x	-18
O=C(Nc1ccc(S(=O)(=O)NC2=NCCCCC2)cc1)c1cc(S(=O)(=O)N2CCOCC2)ccc1F	1	6	x	x	-9	x
CC(C)(O)C#Cc1ccc(C(=O)NC(CCCNC(N)=O)C(=O)O)s1 (stereo not drawn)	1	1	-5	-13	4	-1
O=C(CSc1nnc(Nc2ccccc2)s1)NCC1CCCO1 (stereo not drawn)	x	x	x	x	0	x
Cc1ccc(S(=O)(=O)Oc2ccccc2/C=C2/SC(=O)NC2=O)cc1	-1	1	-3	-5	4	-2
O=C(N/N=C/c1ccc(O)c(O)c1)N/N=C/c1ccc(O)c(O)c1	-39*	0	x	x	4	x
O=C(CN(Cc1ccccc1)C(=O)c1csnn1)NCc1ccccc1	-5	1	-1	-3	-3	1
O=c1[nH]n(-c2ncnc3c2cnn3-c2ccccc2)c(=O)c2ccccc12	-39*	3	2	-8	-1	-2
SMILES	MEX-5 binding	RanGTP-Imp inh	Runt-SMMHC FRET	EBV gp42 block	LANA-H2A inh	Runt-CBFb FRET
COc1ccccc1OCC(=O)n1cc(C(=O)c2cc(Cl)cc(Cl)c2O)cn1	5	-5	-25	-7	0	-10
CCCCN(C(=O)c1ccc([N+](=O)[O-])o1)c1c(N)n(CC(C)C)c(=O)[nH]c1=O	-28*	u	x	x	-1	x
Cc1c(O)ccc2c(CC(=O)N[C@@H](Cc3ccccc3)C(=O)O)cc(=O)oc12	-2	68*	x	x	-1	x
N#CC1=C(N)N2C(=C(C#N)C1c1cccc(Br)c1)Nc1ccccc12 (stereo not drawn)	-7	28*	64*	-45	-1	20
COC(=O)c1cccc(NC(=O)CC2C(=O)NCCN2C(=O)Nc2ccccc2)c1 (stereo not drawn)	1	7	x	x	189*	x
CN(C)c1nc(NCc2ccccc2)nc(SCC(N)=O)n1	3	-2	x	x	5	x
O=c1[nH]c(=O)n(-c2ccccc2)c2c1C(C(F)(F)F)(C(F)(F)F)N=C(C1CCCCC1)N2	-1	-1	2	-5	-5	-2
O=Cc1cnc(N2CCCCC2)s1	1	-2	4	112*	3	1
COc1ccccc1NC(=O)Cn1c(C)cc(=O)c2cccc(OC)c21	-1	u	-1	-2	25*	0
CCN(CC)CCNC(=O)C(=O)Nc1cc2c3c(c1)CCC(=O)N3CCC2	0	-1	x	x	0.9*	x
Cc1ccc(/C=N/NC(=O)c2nnn(-c3nonc3N)c2-c2cccs2)cc1	u	189*	x	x	-2	x
c1cn(CCCNC2CCCCCCC2)cn1	0	-3	x	x	2	x
O=C(CN1C(=O)S/C(=C\c2cc(Cl)c(O)c(Cl)c2)C1=O)Nc1ccccc1	6	51*	x	x	-5	x
c1ccc(-c2nc(N3CCCCC3)nc3ccccc23)cc1	-3	41*	118*	3	0	35
O=C(Nc1ccnn1C1CCN(CC2CC=CCC2)CC1)c1ccccc1 (stereo not drawn)	-27*	u	x	x	x	x
NNC(=O)c1snnc1-c1ccccc1	-1	0	3	-24	0	-1
COCCn1c(=O)[nH]c2cc(C(=O)NCCc3ccc(OC)c(OC)c3)ccc2c1=O	1	1	0	50*	2	0
C[C@H](CO)N1C[C@H](C)[C@@H](CN(C)S(=O)(=O)c2cccs2)Oc2ccc(NC(=O)Nc3ccccc3)cc2C1=O	x	x	x	x	-3	x
N#C/C(=C\c1c(N2CCC(C(N)=O)CC2)nc2ccccn2c1=O)C(=O)NCc1ccco1	-5	8	107*	-8	-2	128*
CCN1CC(CN(C)Cc2cn(-c3ccc(C)cc3)nc2-c2cccc(C)c2)CC1=O (stereo not drawn)	3	-1	-7	-9	3	-6
CCOc1ccc(NC(=O)CN(C)S(=O)(=O)c2ccc3c(c2)CCC(=O)N3)cc1	0	0	60*	-9	5	2
Cc1ccc(/C=C2\Sc3ccccc3C2=O)s1	-2	-2	-16	94*	3	-8
CC(C)Cn1nc(NC(=O)c2cccs2)c2cc3ccccc3nc21	-3	64*	57*	-3	2	34
Cc1ncc(CO)c(/C=N/NC(=O)c2cc3c(s2)CCCC3)c1O	1	50*	92*	12	0	32
O=C(OCc1nc2ccccc2s1)c1cc2ccccc2oc1=O	0	3	-1	-7	2	0
